{"source": "ChEMBL document CHEMBL4842372", "about": "“Discovery of ARD-2585 as an Exceptionally Potent and Orally Active PROTAC Degrader of Androgen Receptor for the Treatment of Advanced Prostate Cancer” (J Med Chem, 2021)", "key": {"[1]": {"test_system": "VCaP", "assay": "Antitumor activity against human VCaP cells xenografted in CB17:SCID mouse assessed as reduction in AR protein level in tumor at 20 mg/kg, po measured for 6 to 24 hrs by Western blot analysis", "type": "functional, organism-based", "details": "time 6-24 hrs", "summary_of_the_method": "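VCaP xenografts in male CB17 SCID mice grown to about 200 mm3; single oral gavage dose of 20 mg/kg in 100% PEG200; tumors collected at 6 and 24 h, RIPA lysates blotted for AR with GAPDH as loading control, band intensity normalised to loading control.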"}, "[2]": {"assay": "Drug distribution in plasma of CB17:SCID mouse xenografted with human VCaP cells at 20 mg/kg, po measured at 24 hrs by LCMS analysis", "type": "ADME, organism-based", "summary_of_the_method": "(§1)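 Tumor-bearing male CB17 SCID mice (VCaP xenografts) given one 20 mg/kg oral dose in 100% PEG200, three mice per time point; plasma, tumor, liver, kidney, prostate and heart taken at 1, 6 and 24 h; tissues homogenised in water/acetonitrile, protein precipitated with cold acetonitrile, drug quantified by LC–MS/MS; ratios are tissue over plasma level.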"}, "[3]": {"assay": "Drug distribution in tumor of CB17:SCID mouse xenografted with human VCaP cells at 20 mg/kg, po measured at 6 hrs by LCMS analysis", "type": "ADME, organism-based, Neoplasm", "details": "read-out: Drug uptake", "summary_of_the_method": "as §1"}, "[4]": {"assay": "Drug distribution in tumor of CB17:SCID mouse xenografted with human VCaP cells at 20 mg/kg, po measured at 24 hrs by LCMS analysis", "type": "ADME, organism-based, Neoplasm", "details": "read-out: Drug uptake", "summary_of_the_method": "as §1"}, "[5]": {"test_system": "VCaP", "assay": "Antitumor activity against human VCaP cells xenografted in CB17:SCID mouse assessed as reduction in AR protein level in tumor at 10 mg/kg, po for 3 days measured at 3 hrs by Western blot analysis", "type": "functional", "details": "72 h, time 3 day", "summary_of_the_method": "(§2)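 Male CB17 SCID mice bearing subcutaneous VCaP tumors (5 × 10^6 cells in Matrigel); dosed by oral gavage in 100% PEG200 at 10 mg/kg daily for 3 days; tumors harvested 3, 6 and 24 h post-dose, lysed in RIPA, Western blot for AR with GAPDH loading control, bands quantified by densitometry relative to loading control.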"}, "[6]": {"test_system": "VCaP", "assay": "Antitumor activity against human VCaP cells xenografted in CB17:SCID mouse assessed as reduction in AR protein level in tumor at 10 mg/kg, po for 3 days measured at 6 hrs by Western blot analysis", "type": "functional", "details": "72 h, time 3 day", "summary_of_the_method": "as §2"}, "[7]": {"test_system": "VCaP", "assay": "Antitumor activity against human VCaP cells xenografted in CB17:SCID mouse assessed as reduction in AR protein level in tumor at 10 mg/kg, po for 3 days measured at 24 hrs by Western blot analysis", "type": "functional", "details": "72 h, time 3 day", "summary_of_the_method": "as §2"}, "[8]": {"assay": "Drug distribution in CB17:SCID mouse xenografted with human VCaP cells assessed as tumor to plasma ratio at 20 mg/kg, po measured at 1 hrs by LCMS analysis", "type": "ADME, organism-based", "summary_of_the_method": "as §1"}, "[9]": {"assay": "Drug distribution in CB17:SCID mouse xenografted with human VCaP cells assessed as liver to plasma ratio at 20 mg/kg, po measured at 1 hrs by LCMS analysis", "type": "ADME, organism-based", "summary_of_the_method": "as §1"}, "[10]": {"assay": "Drug distribution in CB17:SCID mouse xenografted with human VCaP cells assessed as kidney to plasma ratio at 20 mg/kg, po measured at 1 hrs by LCMS analysis", "type": "ADME, organism-based", "summary_of_the_method": "as §1"}, "[11]": {"assay": "Drug distribution in prostate gland of CB17:SCID mouse xenografted with human VCaP cells at 20 mg/kg, po measured at 1 hrs by LCMS analysis", "type": "ADME, organism-based", "details": "read-out: Drug uptake", "summary_of_the_method": "as §1"}, "[12]": {"assay": "Drug distribution in CB17:SCID mouse xenografted with human VCaP cells assessed as heart to plasma ratio at 20 mg/kg, po measured at 1 hrs by LCMS analysis", "type": "ADME, organism-based", "summary_of_the_method": "as §1"}, "[13]": {"assay": "Drug distribution in CB17:SCID mouse xenografted with human VCaP cells assessed as tumor to plasma ratio at 20 mg/kg, po measured at 6 hrs by LCMS analysis", "type": "ADME, organism-based", "summary_of_the_method": "as §1"}, "[14]": {"assay": "Drug distribution in liver of CB17:SCID mouse xenografted with human VCaP cells at 20 mg/kg, po measured at 6 hrs by LCMS analysis", "type": "ADME, organism-based", "details": "read-out: Drug uptake", "summary_of_the_method": "as §1"}, "[15]": {"assay": "Drug distribution in CB17:SCID mouse xenografted with human VCaP cells assessed as liver to plasma ratio at 20 mg/kg, po measured at 6 hrs by LCMS analysis", "type": "ADME, organism-based", "summary_of_the_method": "as §1"}, "[16]": {"assay": "Drug distribution in kidney of CB17:SCID mouse xenografted with human VCaP cells at 20 mg/kg, po measured at 6 hrs by LCMS analysis", "type": "ADME, organism-based", "details": "read-out: Drug uptake", "summary_of_the_method": "as §1"}, "[17]": {"assay": "Drug distribution in CB17:SCID mouse xenografted with human VCaP cells assessed as heart to plasma ratio at 20 mg/kg, po measured at 6 hrs by LCMS analysis", "type": "ADME, organism-based", "summary_of_the_method": "as §1"}, "[18]": {"assay": "Drug distribution in CB17:SCID mouse xenografted with human VCaP cells assessed as tumor to plasma ratio at 20 mg/kg, po measured at 24 hrs by LCMS analysis", "type": "ADME, organism-based", "summary_of_the_method": "as §1"}, "[19]": {"assay": "Drug distribution in liver of CB17:SCID mouse xenografted with human VCaP cells at 20 mg/kg, po measured at 24 hrs by LCMS analysis", "type": "ADME, organism-based", "details": "read-out: Drug uptake", "summary_of_the_method": "as §1"}, "[20]": {"target": "T1, Protein cereblon/Androgen receptor (Homo sapiens, UniProt P10275+Q96SW2)", "T1 sequence (P10275 whole entry, looked up)": "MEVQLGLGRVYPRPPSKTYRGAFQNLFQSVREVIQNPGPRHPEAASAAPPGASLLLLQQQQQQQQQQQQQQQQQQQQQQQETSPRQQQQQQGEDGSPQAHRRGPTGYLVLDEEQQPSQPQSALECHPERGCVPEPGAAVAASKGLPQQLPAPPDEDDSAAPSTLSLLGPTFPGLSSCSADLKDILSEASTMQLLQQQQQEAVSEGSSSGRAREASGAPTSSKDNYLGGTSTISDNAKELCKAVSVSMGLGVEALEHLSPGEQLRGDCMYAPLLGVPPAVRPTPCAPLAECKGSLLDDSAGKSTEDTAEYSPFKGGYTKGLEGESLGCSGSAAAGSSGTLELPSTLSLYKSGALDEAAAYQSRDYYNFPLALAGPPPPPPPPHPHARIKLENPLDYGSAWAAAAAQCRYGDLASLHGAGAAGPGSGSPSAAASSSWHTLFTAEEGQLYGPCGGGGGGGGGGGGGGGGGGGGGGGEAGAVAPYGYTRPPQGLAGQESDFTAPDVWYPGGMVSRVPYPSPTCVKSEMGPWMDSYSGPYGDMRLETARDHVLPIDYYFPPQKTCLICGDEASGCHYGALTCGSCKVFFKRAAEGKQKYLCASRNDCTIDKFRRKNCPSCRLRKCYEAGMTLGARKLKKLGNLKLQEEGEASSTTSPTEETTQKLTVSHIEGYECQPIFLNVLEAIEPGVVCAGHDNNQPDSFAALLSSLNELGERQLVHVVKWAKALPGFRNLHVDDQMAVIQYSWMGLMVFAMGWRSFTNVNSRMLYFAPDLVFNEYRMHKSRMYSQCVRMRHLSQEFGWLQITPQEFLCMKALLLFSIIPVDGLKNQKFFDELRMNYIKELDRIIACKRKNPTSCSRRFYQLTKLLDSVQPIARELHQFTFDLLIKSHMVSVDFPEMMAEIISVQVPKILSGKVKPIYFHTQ", "T1 sequence (Q96SW2 whole entry, looked up)": "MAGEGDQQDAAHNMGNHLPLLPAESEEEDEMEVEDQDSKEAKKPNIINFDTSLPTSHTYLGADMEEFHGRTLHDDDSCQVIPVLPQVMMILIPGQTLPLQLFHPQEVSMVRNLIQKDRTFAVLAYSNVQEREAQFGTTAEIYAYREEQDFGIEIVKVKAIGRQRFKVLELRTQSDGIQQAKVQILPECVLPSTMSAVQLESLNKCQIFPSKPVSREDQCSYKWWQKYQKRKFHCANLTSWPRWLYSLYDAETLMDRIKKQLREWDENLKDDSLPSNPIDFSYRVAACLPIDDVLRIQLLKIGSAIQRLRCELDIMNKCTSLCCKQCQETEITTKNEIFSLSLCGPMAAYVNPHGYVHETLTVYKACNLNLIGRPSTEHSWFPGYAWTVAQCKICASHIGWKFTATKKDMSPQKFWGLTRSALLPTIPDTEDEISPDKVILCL", "assay": "Protac activity at CRBN/AR in human VCaP cells assessed as maximal AR degradation at 0.1 nM after 24 hrs by Western blot analysis relative to control", "type": "cell-based", "summary_of_the_method": "(§3)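 Western blot of AR after 24 h exposure to a concentration series in ATCC-derived cells, all with 10% FBS at 37 °C and 5% CO2: LNCaP and 22Rv1 in RPMI1640, VCaP in DMEM with Glutamax, MDA-PCa-2b in F-12K. Lysis in RIPA with protease and phosphatase inhibitors, then 4–12% SDS-PAGE and PVDF transfer. Band minus background is normalised to GAPDH.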"}, "[21]": {"target": "T1, Protein cereblon/Androgen receptor", "assay": "Protac activity at CRBN/AR in human 22Rv1 cells assessed as maximal AR degradation at 0.1 nM after 24 hrs by Western blot analysis relative to control", "type": "cell-based", "summary_of_the_method": "as §3"}, "[22]": {"target": "T1, Protein cereblon/Androgen receptor", "assay": "Protac activity at CRBN/AR in human 22Rv1 cells assessed as reduction in AR protein level at 30 nM after 24 hrs by Western blot analysis relative to control", "type": "cell-based", "summary_of_the_method": "as §3"}, "[23]": {"test_system": "Protein cereblon/Androgen receptor (Homo sapiens), P10275+Q96SW2 [T878A]", "assay": "Protac activity at CRBN/AR T878A mutant in human LNCaP cells assessed as reduction in AR protein level at 100 nM after 3 hrs in presence of MG-132 by Western blot analysis"}, "[24]": {"test_system": "Protein cereblon/Androgen receptor (Homo sapiens), P10275+Q96SW2 [T878A]", "assay": "Protac activity at CRBN/AR T878A mutant in human LNCaP cells assessed as reduction in AR protein level at 100 nM after 3 hrs in presence of MLN4924 by Western blot analysis"}, "[25]": {"test_system": "Protein cereblon/Androgen receptor (Homo sapiens), P10275+Q96SW2 [T878A]", "assay": "Protac activity at CRBN/AR T878A mutant in human LNCaP cells assessed as reduction in AR protein level at 100 nM after 3 hrs in presence of N-((1r,4r)-4-((3-chloro-4-cyanophenyl)(methyl)amino)cyclohexyl)-4-(4-methylpiperazin-1-yl)benzamide by Western blot analysis"}}, "note": "Active and inactive are the calls of the source. The calls are words filed in the database; no cut-off is given here.", "data": [{"compound": "CN(c1ccc(C#N)c(Cl)c1)[C@H]1CC[C@H](NC(=O)c2ccc(N3CCN(C4CN(c5ccc6c(c5)C(=O)N(C5CCC(=O)NC5=O)C6=O)C4)CC3)cc2)CC1", "note": "(stereo not given in full)", "values": [{"measurement": "inhibition", "setting": "[1]", "result": "Active"}, {"measurement": "concentration at 24 h", "setting": "[2]", "result": 102, "unit": "ng/mL"}, {"measurement": "concentration at 6 h", "setting": "[3]", "result": 201, "unit": "ng/g"}, {"measurement": "concentration at 24 h", "setting": "[4]", "result": 301, "unit": "ng/g"}, {"measurement": "inhibition in vivo at 10 mg/kg", "setting": "[5]", "result": 78, "unit": "%"}, {"measurement": "inhibition in vivo at 10 mg/kg", "setting": "[6]", "result": 60, "unit": "%"}, {"measurement": "inhibition in vivo at 10 mg/kg", "setting": "[7]", "result": 78, "unit": "%"}, {"measurement": "Kp at 1 h", "setting": "[8]", "result": 0.7}, {"measurement": "Kp at 1 h", "setting": "[9]", "result": 37.7}, {"measurement": "Kp at 1 h", "setting": "[10]", "result": 6.2}, {"measurement": "concentration at 1 h", "setting": "[11]", "result": 25, "unit": "ng/g"}, {"measurement": "Kp at 1 h", "setting": "[12]", "result": 3}, {"measurement": "Kp at 6 h", "setting": "[13]", "result": 1.5}, {"measurement": "concentration at 6 h", "setting": "[14]", "result": 3510, "unit": "ng/g"}, {"measurement": "Kp at 6 h", "setting": "[15]", "result": 26.2}, {"measurement": "concentration at 6 h", "setting": "[16]", "result": 661, "unit": "ng/g"}, {"measurement": "Kp at 6 h", "setting": "[17]", "result": 2.5}, {"measurement": "Kp at 24 h", "setting": "[18]", "result": 1.4}, {"measurement": "concentration at 24 h", "setting": "[19]", "result": 6870, "unit": "ng/g"}, {"measurement": "Emax", "setting": "[20]", "result": "> 95", "unit": "%"}, {"measurement": "Emax", "setting": "[21]", "result": "> 95", "unit": "%"}, {"measurement": "inhibition", "setting": "[22]", "result": 80, "unit": "%"}, {"measurement": "Activity", "setting": "[23]", "result": "inactive"}, {"measurement": "Activity", "setting": "[24]", "result": "inactive"}, {"measurement": "Activity", "setting": "[25]", "result": "inactive"}]}]}
